Measured values from ChEMBL document CHEMBL4138215, “Discovery of caffeic acid phenethyl ester derivatives as novel myeloid differentiation protein 2 inhibitors for treatment of acute lung injury” (Eur J Med Chem, 2018).
Active and inactive are the calls of the source. The calls are words filed in the database; no cut-off is given here.

Legend:
[1] = system: Peritoneal macrophage; assay: Anti-inflammatory activity in ICR mouse peritoneal macrophages assessed inhibition of LPS-induced TNF-alpha production at 10 uM preincubated for 30 to 60 mins followed by LPS stimulation measured after 24 hrs by ELISA; type: functional, cell-based
Method in brief: (§1)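 Primary peritoneal macrophages from thioglycollate-elicited ICR mice (3 mL i.p.), collected by PBS lavage and cultured in RPMI-1640 at 37 °C, 5% CO2. Plated at 4*10⁵ cells/well and grown 24 h. Pretreated with compound (30–60 min; screen at 10, dose-response 0.5–10), then LPS for 24 h. TNF-α in the conditioned medium measured by ELISA and expressed relative to LPS alone; DMSO as vehicle.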

[2] = system: Mus musculus; assay: Anti-inflammatory activity in LPS-induced C57BL/6 mouse model of acute lung injury assessed as decrease in interstitial edema in lung tissue at 15 mg/kg, ip pretreated for 30 mins followed by LPS challenge measured after 6 hrs by hematoxylin and eosin staining-based light microscopic analysis; type: functional, organism-based; conditions: C57/BL6
[3] = system: Peritoneal macrophage; assay: Anti-inflammatory activity in ICR mouse peritoneal macrophages assessed inhibition of LPS-induced TNF-alpha production at 10 uM preincubated for 30 to 60 mins followed by LPS stimulation measured after 24 hrs by ELISA relative to control; type: functional; method in brief: as §1
[4] = system: Peritoneal macrophage; assay: Anti-inflammatory activity in ICR mouse peritoneal macrophages assessed inhibition of LPS-induced TNF-alpha production preincubated for 30 to 60 mins followed by LPS stimulation measured after 24 hrs by ELISA; type: functional, cell-based; method in brief: as §1
[5] = system: Mus musculus; assay: Anti-inflammatory activity in LPS-induced C57BL/6 mouse model of acute lung injury assessed as inhibition of total cell count in BALF at 15 mg/kg, ip pretreated for 30 mins followed by LPS challenge measured after 6 hrs; type: functional, organism-based; conditions: C57/BL6
Method in brief: (§2)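 Male C57BL/6 mice (n = 7) received 15 mg/kg i.p. in 200 µL, or vehicle, 30 min before intratracheal LPS 5 mg/kg; euthanized at 6 h. Total BALF cells counted as counts/ml. Lung MPO activity determined from absorbance change at 460 nm after a 30 min reaction and reported as U/g.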

[6] = system: Mus musculus; assay: Anti-inflammatory activity in LPS-induced C57BL/6 mouse model of acute lung injury assessed as inhibition of myeloperoxidase activity in lung tissue at 15 mg/kg, ip pretreated for 30 mins followed by LPS challenge measured after 6 hrs by H2O2 substrate based assay; type: functional, organism-based; conditions: C57/BL6; method in brief: as §2
[7] = system: Mus musculus; assay: Anti-inflammatory activity in LPS-induced C57BL/6 mouse model of acute lung injury assessed as inhibition of TNF-alpha levels in BALF at 20 mg/kg, ip pretreated for 30 mins followed by LPS challenge measured after 6 hrs by ELISA; type: functional, organism-based; conditions: C57/BL6
Method in brief: (§3)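 ALI model in male C57BL/6 mice: i.p. pretreatment 30 min before intratracheal LPS (5 mg/kg), euthanasia at 6 h. BALF spun at 1000 rpm for 10 min and the supernatant kept; plasma also collected. IL-6 and TNF-α measured by ELISA as pg/ml, mean ± SEM, n = 7.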

[8] = system: Mus musculus; assay: Anti-inflammatory activity in LPS-induced C57BL/6 mouse model of acute lung injury assessed as inhibition of TNF-alpha levels in plasma at 20 mg/kg, ip pretreated for 30 mins followed by LPS challenge measured after 6 hrs by ELISA; type: functional, organism-based; conditions: C57/BL6; method in brief: as §3
[9] = system: Mus musculus; assay: Anti-inflammatory activity in LPS-induced C57BL/6 mouse model of acute lung injury assessed as inhibition of IL-6 levels in BALF at 20 mg/kg, ip pretreated for 30 mins followed by LPS challenge measured after 6 hrs by ELISA; type: functional, organism-based; conditions: C57/BL6; method in brief: as §3
[10] = system: Mus musculus; assay: Anti-inflammatory activity in LPS-induced C57BL/6 mouse model of acute lung injury assessed as inhibition of IL-6 levels in plasma at 20 mg/kg, ip pretreated for 30 mins followed by LPS challenge measured after 6 hrs by ELISA; type: functional, organism-based; conditions: C57/BL6; method in brief: as §3
[11] = system: Mus musculus; assay: Anti-inflammatory activity in LPS-induced C57BL/6 mouse model of acute lung injury assessed as inhibition of IL-6 mRNA levels in lung tissue at 20 mg/kg, ip pretreated for 30 mins followed by LPS challenge measured after 6 hrs by RT-PCR analysis; type: functional, organism-based; conditions: C57/BL6
Method in brief: (§4)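 Male C57BL/6 mice given i.p. pretreatment 30 min before intratracheal LPS 5 mg/kg, lungs taken at 6 h. IL-6 and TNF-α mRNA in lung tissue normalized to β-actin and expressed relative to the LPS group.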

[12] = system: Mus musculus; assay: Anti-inflammatory activity in LPS-induced C57BL/6 mouse model of acute lung injury assessed as inhibition of TNF-alpha mRNA levels in lung tissue at 20 mg/kg, ip pretreated for 30 mins followed by LPS challenge measured after 6 hrs by RT-PCR analysis; type: functional, organism-based; conditions: C57/BL6; method in brief: as §4
[13] = system: Mus musculus; assay: Anti-inflammatory activity in LPS-induced C57BL/6 mouse model of acute lung injury assessed as decrease in pulmonary congestion in lung tissue at 15 mg/kg, ip pretreated for 30 mins followed by LPS challenge measured after 6 hrs by hematoxylin and eosin staining-based light microscopic analysis; type: functional, organism-based; conditions: C57/BL6
[14] = system: Mus musculus; assay: Anti-inflammatory activity in LPS-induced C57BL/6 mouse model of acute lung injury assessed as decrease in inflammatory infiltration in lung tissue at 15 mg/kg, ip pretreated for 30 mins followed by LPS challenge measured after 6 hrs by hematoxylin and eosin staining-based light microscopic analysis; type: functional, organism-based; conditions: C57/BL6
[15] = system: Mus musculus; assay: Anti-inflammatory activity in LPS-induced C57BL/6 mouse model of acute lung injury assessed as decrease in thicken alveolar septa at 15 mg/kg, ip pretreated for 30 mins followed by LPS challenge measured after 6 hrs by hematoxylin and eosin staining-based light microscopic analysis; type: functional, organism-based; conditions: C57/BL6
[16] = system: Mus musculus; assay: Anti-inflammatory activity in LPS-induced C57BL/6 mouse model of acute lung injury assessed as decrease in lung tissue destruction at 15 mg/kg, ip pretreated for 30 mins followed by LPS challenge measured after 6 hrs by hematoxylin and eosin staining-based light microscopic analysis; type: functional, organism-based; conditions: C57/BL6
[17] = system: Mus musculus; assay: Anti-inflammatory activity in LPS-induced C57BL/6 mouse model of acute lung injury assessed as decrease in TNF-alpha production in lung tissue at 15 mg/kg, ip pretreated for 30 mins followed by LPS challenge measured after 6 hrs by immumohistochemical staining-based light microscopic analysis; type: functional, organism-based; conditions: C57/BL6
Method in brief: (§5)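 Male C57BL/6 mice, 18–22 g, n = 7 per group. Compound given i.p. 15 mg/kg in 200 µL, or vehicle, 30 min before intratracheal LPS 5 mg/kg; killed 6 h later. Paraffin lung sections, 5 µm, treated with H2O2, blocked in 5% BSA, then primary anti-CD68 or anti-TNF-α overnight at 4 °C. HRP secondary 2 h at 37 °C, DAB stain, light microscopy at 200×.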

[18] = system: Mus musculus; assay: Anti-inflammatory activity in LPS-induced C57BL/6 mouse model of acute lung injury assessed as decrease in CD68 production in lung tissue at 15 mg/kg, ip pretreated for 30 mins followed by LPS challenge measured after 6 hrs by immumohistochemical staining-based light microscopic analysis; type: functional, organism-based; conditions: C57/BL6; method in brief: as §5
[19] = target: Toll-like receptor 4 (Homo sapiens) (UniProt O00206); assay: Binding affinity to TLR4 (unknown origin) by SPR analysis
Method in brief: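 SPR: TLR4 protein in acetate buffer immobilized after activation with 40 mM EDC/10 mM sNHS. Compound dilutions in PBS with 0.1% SDS, 0.05% Tween-20 and 5% DMSO; first channel used as reference. Association 120 s, dissociation 120 s, 25 °C; KD derived from binding kinetics.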

Sequence of Toll-like receptor 4 (Homo sapiens) (O00206 whole entry): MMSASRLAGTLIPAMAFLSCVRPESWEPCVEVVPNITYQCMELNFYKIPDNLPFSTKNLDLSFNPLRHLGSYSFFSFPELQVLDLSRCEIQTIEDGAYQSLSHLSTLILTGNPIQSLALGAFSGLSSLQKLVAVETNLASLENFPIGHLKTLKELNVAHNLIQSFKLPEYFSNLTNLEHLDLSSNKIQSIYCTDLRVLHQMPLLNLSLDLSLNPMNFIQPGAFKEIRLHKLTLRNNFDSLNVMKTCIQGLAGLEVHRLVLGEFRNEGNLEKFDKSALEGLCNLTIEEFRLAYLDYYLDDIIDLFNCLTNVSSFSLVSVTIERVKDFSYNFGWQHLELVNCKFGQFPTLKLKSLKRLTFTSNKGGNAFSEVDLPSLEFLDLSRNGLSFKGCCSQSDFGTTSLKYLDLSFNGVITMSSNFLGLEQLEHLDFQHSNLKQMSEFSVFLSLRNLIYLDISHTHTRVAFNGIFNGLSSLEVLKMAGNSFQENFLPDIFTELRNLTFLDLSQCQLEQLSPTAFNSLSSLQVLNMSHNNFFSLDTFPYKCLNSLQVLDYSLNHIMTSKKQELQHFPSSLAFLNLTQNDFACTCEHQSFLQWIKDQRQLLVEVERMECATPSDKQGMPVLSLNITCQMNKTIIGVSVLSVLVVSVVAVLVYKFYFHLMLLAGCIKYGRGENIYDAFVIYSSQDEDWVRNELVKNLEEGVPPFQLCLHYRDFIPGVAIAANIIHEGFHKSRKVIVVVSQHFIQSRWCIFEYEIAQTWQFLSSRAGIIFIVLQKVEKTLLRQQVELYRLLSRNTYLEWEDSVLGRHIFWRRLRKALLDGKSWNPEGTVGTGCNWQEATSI

| Structure (SMILES) | inhibition [1] | other results |
| --- | --- | --- |
| COc1cc(/C=C/C(=O)NCCc2ccccc2)cc(Br)c1O | Active | – |
| Cc1ncsc1/C=C/C(=O)NCCc1cc2ccccc2[nH]1 | inactive | – |
| C=CCOc1ccc(/C=C/C(=O)NCCc2ccccc2)cc1 | Active | – |
| Cc1ncsc1/C=C(\C#N)C(=O)NCCc1ccccc1 | Active | – |
| COc1ccc(/C=C/C(=O)NCCc2ccccc2)cc1O | Active | – |
| O=C(/C=C/c1ccc2c(c1)OCO2)NCCc1ccccc1 | Active | – |
| O=C(/C=C/c1cccnc1)NCCc1ccccc1 | Active | – |
| CCCCCCCCCNC(=O)/C=C/c1scnc1C | inactive | – |
| Cc1ncsc1/C=C/C(=O)NCCCc1ccccc1 | inactive | – |
| Cc1ncsc1/C=C/C(=O)N[C@@H](Cc1ccc(O)cc1)C(=O)OC(C)(C)C | – | Activity [2]: Active; inhibition at 10 µM [3]: 82.6%; IC50 [4]: 2.05 µM; inhibition [4]: Dose-dependent effect; inhibition [5]: Active; inhibition [6]: Active; inhibition [7]: Active; inhibition [8]: Active; inhibition [9]: Active; inhibition [10]: Active; inhibition [11]: Active; inhibition [12]: Active; Activity [13]: Active; Activity [14]: Active; Activity [15]: Active; Activity [16]: Active; Activity [17]: Active; Activity [18]: Active; Activity [19]: inactive |
| COc1cc(/C=C/C(=O)NCCc2ccccc2)ccc1O | Active | – |
| COc1cc(/C=C/C(=O)NCCc2ccccc2)ccc1OCc1ccc(C)cc1 | Active | – |
| COc1ccc2cc(CCNC(=O)/C=C/c3scnc3C)[nH]c2c1 | inactive | – |
| O=C(/C=C/c1ccc([N+](=O)[O-])cc1)NCCc1ccccc1 | inactive | – |
| COc1ccc(/C=C/C(=O)NCCc2ccccc2)cc1 | Active | – |
| COc1cc(OC)c(/C=C/C(=O)NCCc2ccccc2)c(OC)c1 | inactive | – |
| COc1cc(COc2cc(/C=C/C(=O)NCCc3ccccc3)ccc2OC)cc(OC)c1 | inactive | – |
| CCCCCCCCCCNC(=O)/C=C/c1scnc1C | inactive | – |
| COc1ccc(/C=C/C(=O)NCCc2ccccc2)cc1OCc1ccc(C)cc1 | inactive | – |
| Cc1ccc(/C=C/C(=O)NCCc2ccccc2)s1 | Active | – |
| CCCCCCCCNC(=O)/C=C/c1scnc1C | inactive | – |
| Cc1ncsc1/C=C/C(=O)N[C@@H](Cc1ccc(O)cc1)C(=O)O | inactive | – |

| Structure (SMILES) | inhibition [1] | other results |
| --- | --- | --- |
| Cc1ncsc1/C=C/C(=O)NCCc1ccc(O)cc1 | Active | – |
| CCCCCCCNC(=O)/C=C/c1scnc1C | inactive | – |
| O=C(/C=C/c1ccc(O)c(O)c1)OCCc1ccccc1 [CAFFEIC ACID PHENETHYL ESTER] | – | IC50 [4]: 4.31 µM; inhibition [5]: Active; inhibition [6]: Active; inhibition [7]: Active; inhibition [8]: Active; inhibition [9]: Active; inhibition [10]: Active |
| COc1cc(OC)c(OC)cc1/C=C/C(=O)NCCc1ccccc1 | inactive | – |
| O=C(/C=C/c1ccc(N2CCOCC2)cc1)NCCc1ccccc1 | Active | – |
| Cc1ncsc1/C=C/C(=O)N[C@@H](Cc1ccccc1)C(=O)O | inactive | – |
| COc1ccc(/C=C/C(=O)NCCc2ccccc2)cc1OC | Active | – |
| COc1cc(/C=C/C(=O)NCCc2ccccc2)ccc1OCc1ccccc1 | Active | – |
| O=C(/C=C/c1ccc(O)cc1)NCCc1ccccc1 | Active | – |
| COc1ccc(/C=C/C(=O)NCCc2ccccc2)cc1OCc1ccccc1 | inactive | – |
| Cc1ncsc1/C=C/C(=O)N[C@@H](Cc1ccccc1)C(=O)OC(C)(C)C | – | inhibition at 10 µM [3]: 68.7% |
| COc1cc(/C=C/C(=O)NCCc2ccccc2)cc(OC)c1OC | Active | – |
| Cc1ccc(/C=C/C(=O)NCCc2ccccc2)o1 | Active | – |
| O=C(/C=C/c1ccc(C(F)(F)F)cc1)NCCc1ccccc1 | inactive | – |
| COc1ccc(/C=C/C(=O)NCCc2ccccc2)c(OC)c1OC | inactive | – |
| CCOC(=O)[C@H](Cc1ccc(O)cc1)NC(=O)/C=C/c1scnc1C | – | inhibition at 10 µM [3]: 79.4%; IC50 [4]: 3.19 µM; inhibition [4]: Dose-dependent effect |
| Cc1ncsc1/C=C/C(=O)NCCc1ccc(O)c(O)c1 | Active | – |
| Cc1ncsc1/C=C/C(=O)N1CCC(c2ccccc2)CC1 | inactive | – |
| COc1cccc(/C=C/C(=O)NCCc2ccccc2)c1OC | inactive | – |
| Cc1ncsc1/C=C/C(=O)NCCCCc1ccccc1 | inactive | – |
| Cc1ncsc1/C=C/C(=O)NCCc1ccccc1 | – | inhibition at 10 µM [3]: 67.3% |
